Results taken from ChEMBL document CHEMBL1153733, “Imidazole derivatives as possible microbicides with dual protection” (Eur J Med Chem, 2010).
In brackets after ≈: the same amount, converted by molar mass.

Experiments:
[1] = tested on: HeLa; experiment: Cytotoxicity against human HeLa cells at 200 ug/ml after 24 hrs by MTT assay; type: cell-based
In short: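 HeLa cells seeded at 5.0 × 10⁴ per well in DMEM with 10% FCS, 24 h at 37 °C in 5% CO₂; medium replaced with fresh medium containing test dilutions, 10% DMSO vehicle in control wells. After a further 24 h, MTT added; formazan dissolved in DMSO, OD read at 540 nm. Mean ± SE of 3 estimations.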

[2] = tested on: Aspergillus fumigatus; experiment: Antifungal activity against Aspergillus fumigatus after 48 hrs by broth microdilution technique; type: functional
In short: (§1)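 Broth microdilution MIC per NCCLS guidelines in RPMI 1640 buffered with MOPS; starting inoculum of test culture 1–5 × 10³ CFU/mL.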

[3] = tested on: Cryptococcus neoformans; experiment: Antifungal activity against Cryptococcus neoformans after 48 hrs by broth microdilution technique; type: functional; in short: as §1
[4] = tested on: Spermatozoa; experiment: Sperimcidal activity against human spermatozoa assessed as sperm motility at 1 % drug solution%; type: functional
In short: (§2)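 Drop of sperm–compound mixture placed on slide under cover glass, examined by phase contrast microscopy in five fields; percentage of motile spermatozoa scored visually within 30–40 s. N-9 as reference control; some compounds tested as D-(-)-tartrate salts.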

[5] = tested on: Trichomonas vaginalis; experiment: Antitrichomonal activity against Trichomonas vaginalis after 48 hrs by trypan blue exclusion assay; type: functional
In short: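 Trophozoites in TYM medium; stock solutions serially diluted in TYM to concentrations up to 0.1 mg/mL, DMSO/TYM as vehicle control. Parasites added, incubated anaerobically at 37 °C, viability checked by trypan blue exclusion under microscope (200×) from 3 to 48 h. MIC = lowest concentration with all cells dead at 48 h. Metronidazole reference; run three times.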

[6] = tested on: Sporothrix schenckii; experiment: Antifungal activity against Sporothrix schenckii after 48 hrs by broth microdilution technique; type: functional; in short: as §1
[7] = tested on: Candida parapsilosis; experiment: Antifungal activity against Candida parapsilosis after 48 hrs by broth microdilution technique; type: functional; conditions: Lodderomyces parapsilosis; in short: as §1
[8] = tested on: Candida albicans; experiment: Antifungal activity against Candida albicans after 48 hrs by broth microdilution technique; type: functional; in short: as §1
[9] = tested on: Trichophyton mentagrophytes; experiment: Antifungal activity against Trichophyton mentagrophytes after 48 hrs by broth microdilution technique; type: functional; in short: as §1
[10] = tested on: Spermatozoa; experiment: Sperimcidal activity against human spermatozoa assessed as sperm immobilization at 1 % drug solution%; type: functional; in short: as §2

| SMILES | Activity [1] | MIC [2] [µg/mL] | MIC [3] [µg/mL] | Activity [4] [%] | MIC [5] [µM] | MIC [6] [µg/mL] | MIC [7] [µg/mL] | MIC [8] [µg/mL] | MIC [9] [µg/mL] | Activity [10] [%] |
| --- | --- | --- | --- | --- | --- | --- | --- | --- | --- | --- |
| Cc1ncc([N+](=O)[O-])n1CCOC(=O)CCN1CCN(c2ccc(F)cc2)CC1 | Non-toxic | > 50 | > 50 | 88.24 | 1.54 (≈ 0.624 µg/mL) | > 50 | > 50 | > 50 | 50 (≈ 123 µM) | – |
| Cc1ncc([N+](=O)[O-])n1CCOS(C)(=O)=O | – | > 50 | > 50 | 94.12 | 5.02 (≈ 1.25 µg/mL) | 50 (≈ 201 µM) | > 50 | > 50 | > 50 | – |
| Cc1ncc([N+](=O)[O-])n1CCn1cnc2ccccc21 | Non-toxic | > 50 | > 50 | 0 | 4.61 (≈ 1.25 µg/mL) | 50 (≈ 184 µM) | > 50 | > 50 | > 50 | 100 |
| Cc1ncc([N+](=O)[O-])n1CCOC(=O)CCn1ccnc1[N+](=O)[O-] | Non-toxic | > 50 | > 50 | 100 | 9.25 (≈ 3.13 µg/mL) | > 50 | > 50 | > 50 | 50 (≈ 148 µM) | – |
| Cc1ncc([N+](=O)[O-])n1CCOC(=O)CCn1c([N+](=O)[O-])cnc1C | Non-toxic | > 50 | > 50 | 88.24 | 20.6 (≈ 7.26 µg/mL) | > 50 | > 50 | > 50 | 50 (≈ 142 µM) | – |
| Cc1ncc([N+](=O)[O-])n1CCSC(=S)N1CCN(c2ccc([N+](=O)[O-])cc2)CC1 | Non-toxic | > 50 | > 50 | 41.18 | 2.87 (≈ 1.25 µg/mL) | > 50 | > 50 | > 50 | > 50 | – |
| Cc1ncc([N+](=O)[O-])n1CCOC(=O)CCn1ccnc1 | Non-toxic | > 50 | > 50 | 100 | 10.7 (≈ 3.13 µg/mL) | > 50 | > 50 | > 50 | 50 (≈ 170 µM) | – |
| CS(=O)(=O)[O-].Cc1ncc([N+](=O)[O-])n1CC[n+]1ccccc1 | Non-toxic | > 50 | > 50 | 85.09 | 9.53 | > 50 | > 50 | > 50 | > 50 | – |
| Cc1ncc([N+](=O)[O-])n1CCn1ccnc1 | Non-toxic | > 50 | > 50 | 92.36 | 14.1 (≈ 3.13 µg/mL) | 50 (≈ 226 µM) | > 50 | 25 (≈ 113 µM) | > 50 | – |
| C=CC(=O)OCCn1c([N+](=O)[O-])cnc1C | Non-toxic | > 50 | 50 (≈ 222 µM) | 70.59 | 42.2 (≈ 9.51 µg/mL) | 50 (≈ 222 µM) | > 50 | > 50 | 50 (≈ 222 µM) | – |
| Cc1ncc([N+](=O)[O-])n1CCOC(=O)CCn1nnc2ccccc21 | Non-toxic | > 50 | > 50 | 95.734 | 27.6 (≈ 9.51 µg/mL) | > 50 | > 50 | > 50 | 50 (≈ 145 µM) | – |
| Cc1ncc([N+](=O)[O-])n1CCOC(=O)CCn1cncn1 | Non-toxic | > 50 | > 50 | 100 | 21.3 (≈ 6.26 µg/mL) | > 50 | > 50 | > 50 | 50 (≈ 170 µM) | – |
| Cc1ncc([N+](=O)[O-])n1CCSC(=S)N1CCN(c2ncccn2)CC1 | Non-toxic | > 50 | > 50 | 94.12 | 25.4 (≈ 10 µg/mL) | > 50 | > 50 | > 50 | 50 (≈ 127 µM) | – |
| Cc1ncc([N+](=O)[O-])n1CCCl | – | > 50 | 50 (≈ 264 µM) | 58.82 | 6.6 (≈ 1.25 µg/mL) | 50 (≈ 264 µM) | > 50 | > 50 | > 50 | – |
| CC(=O)OCCn1c([N+](=O)[O-])cnc1C | – | > 50 | > 50 | 82.35 | 23.5 (≈ 5 µg/mL) | > 50 | > 50 | > 50 | > 50 | – |
| Cc1ncc([N+](=O)[O-])n1CCOC(=O)CCl | – | > 50 | > 50 | 98.37 | 10.1 (≈ 2.5 µg/mL) | > 50 | > 50 | > 50 | 25 (≈ 101 µM) | – |
| Cc1ncc([N+](=O)[O-])n1CCOC(=O)CCN1CCN(c2ccc([N+](=O)[O-])cc2)CC1 | Non-toxic | > 50 | > 50 | 82.35 | 1.45 (≈ 0.627 µg/mL) | > 50 | > 50 | > 50 | 50 (≈ 116 µM) | – |
| Cc1ncc([N+](=O)[O-])n1CCSC(=S)N1CCOCC1 | Non-toxic | > 50 | > 50 | 70.59 | 1.98 (≈ 0.626 µg/mL) | 50 (≈ 158 µM) | > 50 | > 50 | 50 (≈ 158 µM) | – |
| Cc1ncc([N+](=O)[O-])n1CCSC(=S)N1CCCCC1 | Non-toxic | > 50 | > 50 | 70.59 | 1 (≈ 0.314 µg/mL) | 25 (≈ 79.5 µM) | > 50 | > 50 | 50 (≈ 159 µM) | – |
| Cc1ncc([N+](=O)[O-])n1CCOC(=O)CCN(C)CCC(Oc1ccc(C(F)(F)F)cc1)c1ccccc1 (stereo not given) | Non-toxic | > 50 | > 50 | 0 | 11.7 (≈ 6.25 µg/mL) | > 50 | > 50 | > 50 | 50 (≈ 93.5 µM) | 100 |
| CCN(CC)C(=S)SCCn1c([N+](=O)[O-])cnc1C | Non-toxic | > 50 | 50 (≈ 165 µM) | 100 | 1.03 (≈ 0.311 µg/mL) | 25 (≈ 82.7 µM) | > 50 | 50 (≈ 165 µM) | 25 (≈ 82.7 µM) | – |
| Cc1ncc([N+](=O)[O-])n1CCSC(=S)N1CCN(C)CC1 | Non-toxic | > 50 | > 50 | 0 | 7.6 (≈ 2.5 µg/mL) | 50 (≈ 152 µM) | > 50 | > 50 | 50 (≈ 152 µM) | 100 |
| Cc1ncc([N+](=O)[O-])n1CCSC(=S)N1CCCC1.O=C(O)C(O)C(O)C(=O)O | Non-toxic | > 50 | 50 | 0 | 8.33 | 25 | > 50 | 50 | 50 | 100 |
| Cc1ncc([N+](=O)[O-])n1CCSC(=S)N(C)C.O=C(O)C(O)C(O)C(=O)O | Non-toxic | > 50 | > 50 | 0 | 1.14 | > 50 | > 50 | > 50 | 50 | 100 |
| COc1ccccc1N1CCN(C(=S)SCCn2c([N+](=O)[O-])cnc2C)CC1.O=C(O)C(O)C(O)C(=O)O | Non-toxic | > 50 | > 50 | 0 | 5.94 | 50 | > 50 | > 50 | 25 | 100 |
| Cc1ncc([N+](=O)[O-])n1CCSC(=S)N1CCN(c2ccccn2)CC1.O=C(O)C(O)C(O)C(=O)O | Non-toxic | > 50 | > 50 | 0 | 6.38 | 50 | > 50 | > 50 | 50 | 100 |
| OC(Cn1cncn1)(Cn1cncn1)c1ccc(F)cc1F [FLUCONAZOLE] | Non-toxic | 2 (≈ 6.53 µM) | 1 (≈ 3.27 µM) | – | – | 2 (≈ 6.53 µM) | 1 (≈ 3.27 µM) | 0.5 (≈ 1.63 µM) | 1 (≈ 3.27 µM) | – |
| Cc1ncc([N+](=O)[O-])n1CCOC(=S)[S-].[Na+] [METRONIDAZOLE XANTHATE] | Non-toxic | > 50 | > 50 | 90.24 | 112 | > 50 | > 50 | > 50 | > 50 | – |
| Cc1ncc([N+](=O)[O-])n1CCO [METRONIDAZOLE] | Non-toxic | – | – | 100 | 11.7 (≈ 2 µg/mL) | – | – | – | – | – |
| CCCCCCCCCc1ccc(OCCOCCOCCOCCOCCOCCOCCOCCOCCO)cc1 [NONOXYNOL 9] | – | – | – | 0 | 60.8 (≈ 37.5 µg/mL) | – | 50 (≈ 81.1 µM) | > 50 | – | – |
